Data taken from ChEMBL document CHEMBL4229573, “Discovery of Quinazolines That Activate SOS1-Mediated Nucleotide Exchange on RAS” (ACS Med Chem Lett, 2018).
Active and inactive are the calls of the source. The calls are words filed in the database; no cut-off is given here.

How the values were obtained:
[1] = molecular target: T1, Son of sevenless homolog 1 (Homo sapiens) (UniProt Q07889); experiment: Activation of SOS1 in human HeLa cells assessed as effect on RAS-GTP levels by measuring […] at 25 uM after 30 mins by active RAS pull-down assay relative to control; type: cell-based
T1 sequence (whole entry): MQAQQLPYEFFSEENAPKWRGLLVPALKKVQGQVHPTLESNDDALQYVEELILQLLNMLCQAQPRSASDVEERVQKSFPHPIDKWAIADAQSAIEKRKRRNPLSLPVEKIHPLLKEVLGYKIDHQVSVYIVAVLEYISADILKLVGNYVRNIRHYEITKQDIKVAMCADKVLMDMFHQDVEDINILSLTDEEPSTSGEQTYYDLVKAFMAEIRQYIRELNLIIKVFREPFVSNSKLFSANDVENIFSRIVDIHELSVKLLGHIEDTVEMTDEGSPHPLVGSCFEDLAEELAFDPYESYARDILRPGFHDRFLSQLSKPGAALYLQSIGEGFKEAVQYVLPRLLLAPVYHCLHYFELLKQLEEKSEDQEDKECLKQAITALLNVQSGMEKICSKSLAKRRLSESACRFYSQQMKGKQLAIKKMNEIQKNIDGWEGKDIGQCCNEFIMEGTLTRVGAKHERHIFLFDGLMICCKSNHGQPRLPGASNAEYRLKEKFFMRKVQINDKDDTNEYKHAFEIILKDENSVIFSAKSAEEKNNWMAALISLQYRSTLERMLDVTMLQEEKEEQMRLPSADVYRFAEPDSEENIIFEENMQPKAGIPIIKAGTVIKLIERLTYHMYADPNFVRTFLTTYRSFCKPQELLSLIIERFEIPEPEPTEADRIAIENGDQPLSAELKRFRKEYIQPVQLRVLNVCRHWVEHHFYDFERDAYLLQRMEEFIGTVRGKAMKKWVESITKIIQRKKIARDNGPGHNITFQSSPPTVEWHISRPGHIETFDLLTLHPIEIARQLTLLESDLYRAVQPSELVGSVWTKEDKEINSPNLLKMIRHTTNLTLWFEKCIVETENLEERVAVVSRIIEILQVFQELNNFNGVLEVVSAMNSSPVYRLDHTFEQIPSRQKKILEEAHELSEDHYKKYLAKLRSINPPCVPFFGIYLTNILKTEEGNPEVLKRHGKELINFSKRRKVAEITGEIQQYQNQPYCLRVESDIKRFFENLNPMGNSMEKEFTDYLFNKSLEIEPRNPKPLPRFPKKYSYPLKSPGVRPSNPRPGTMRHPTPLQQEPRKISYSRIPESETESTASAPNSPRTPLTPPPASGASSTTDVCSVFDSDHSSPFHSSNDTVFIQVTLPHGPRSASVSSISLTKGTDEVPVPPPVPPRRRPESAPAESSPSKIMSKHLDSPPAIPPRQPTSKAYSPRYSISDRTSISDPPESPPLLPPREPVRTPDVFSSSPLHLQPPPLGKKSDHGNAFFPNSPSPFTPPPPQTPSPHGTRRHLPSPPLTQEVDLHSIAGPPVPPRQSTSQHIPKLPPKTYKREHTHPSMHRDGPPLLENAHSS
Summary of the method: (§1)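 HeLa cells treated for 30 min with compound at concentrations up to 100 μM. RAS-GTP and ERK1/2 phosphorylated at T202/Y204 were detected by blotting and quantified. EGF (50 ng/mL, 5 min) served as the positive control for pathway activation.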

[2] = molecular target: T1, Son of sevenless homolog 1 (Homo sapiens); experiment: Activation of SOS1 in human HeLa cells assessed as effect on RAS-GTP levels by measuring […] at 12.5 uM after 30 mins by active RAS pull-down assay relative to control; type: cell-based; summary of the method: as §1
[3] = molecular target: T1, Son of sevenless homolog 1 (Homo sapiens); experiment: Activation of SOS1 in human HeLa cells assessed as effect on ERK1/2 phosphorylation at T202/Y204 residue by measuring […] at 50 uM after 30 mins by Western blot analysis relative to control; type: cell-based; summary of the method: as §1
[4] = molecular target: T1, Son of sevenless homolog 1 (Homo sapiens); experiment: Activation of SOS1 in human HeLa cells assessed as effect on ERK1/2 phosphorylation at T202/Y204 residue by measuring […] at 100 uM after 30 mins by Western blot analysis relative to control
[5] = molecular target: T1, Son of sevenless homolog 1 (Homo sapiens); experiment: Activation of SOS1 in human HeLa cells assessed as effect on RAS-GTP levels by measuring […] at 100 uM after 30 mins by active RAS pull-down assay relative to control; type: cell-based; summary of the method: as §1
[6] = molecular target: T1, Son of sevenless homolog 1 (Homo sapiens); experiment: Activation of SOS1 in human HeLa cells assessed as effect on ERK1/2 phosphorylation at T202/Y204 residue by measuring […] at 3.1 uM after 30 mins by Western blot analysis relative to control; type: cell-based; summary of the method: as §1
[7] = molecular target: T1, Son of sevenless homolog 1 (Homo sapiens); experiment: Activation of SOS1 in human HeLa cells assessed as effect on RAS-GTP levels by measuring […] at 6.3 uM after 30 mins by active RAS pull-down assay relative to control; type: cell-based; summary of the method: as §1
[8] = molecular target: T1, Son of sevenless homolog 1 (Homo sapiens); experiment: Activation of SOS1 in human HeLa cells assessed as effect on ERK1/2 phosphorylation at T202/Y204 residue by measuring […] at 12.5 uM after 30 mins by Western blot analysis relative to control; type: cell-based; summary of the method: as §1
[9] = molecular target: T1, Son of sevenless homolog 1 (Homo sapiens); experiment: Activation of SOS1 in human HeLa cells assessed as effect on ERK1/2 phosphorylation at T202/Y204 residue by measuring […] at 6.3 uM after 30 mins by Western blot analysis relative to control; type: cell-based; summary of the method: as §1
[10] = molecular target: T1, Son of sevenless homolog 1 (Homo sapiens); experiment: Activation of SOS1 in human HeLa cells assessed as effect on RAS-GTP levels by measuring […] at 50 uM after 30 mins by active RAS pull-down assay relative to control; type: cell-based; summary of the method: as §1
[11] = molecular target: T1, Son of sevenless homolog 1 (Homo sapiens); experiment: Activation of SOS1 in human HeLa cells assessed as effect on ERK1/2 phosphorylation at T202/Y204 residue by measuring […] at 25 uM after 30 mins by Western blot analysis relative to control; type: cell-based; summary of the method: as §1
[12] = molecular target: T1, Son of sevenless homolog 1 (Homo sapiens); experiment: Activation of SOS1 in human HeLa cells assessed as effect on RAS-GTP levels by measuring […] at 3.1 uM after 30 mins by active RAS pull-down assay relative to control; type: cell-based; summary of the method: as §1
[13] = molecular target: Mitogen-activated protein kinase 1 (Homo sapiens) (UniProt P28482); experiment: Inhibition of human ERK2 using myelin basic protein as substrate measured in presence of [gamma33P]ATP
Mitogen-activated protein kinase 1 (Homo sapiens), sequence (P28482 whole entry): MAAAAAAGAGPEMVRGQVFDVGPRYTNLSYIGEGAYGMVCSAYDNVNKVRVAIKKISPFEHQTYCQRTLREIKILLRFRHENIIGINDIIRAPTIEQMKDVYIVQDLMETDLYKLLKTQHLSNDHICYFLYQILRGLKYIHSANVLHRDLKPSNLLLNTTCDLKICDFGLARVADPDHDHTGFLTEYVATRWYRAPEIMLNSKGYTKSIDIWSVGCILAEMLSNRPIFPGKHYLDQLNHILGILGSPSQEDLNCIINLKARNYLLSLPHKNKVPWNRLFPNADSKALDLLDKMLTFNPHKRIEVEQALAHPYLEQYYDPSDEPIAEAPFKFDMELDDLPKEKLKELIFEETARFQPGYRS

[14] = molecular target: Mitogen-activated protein kinase 3 (Homo sapiens) (UniProt P27361); experiment: Inhibition of human ERK1 using myelin basic protein as substrate measured in presence of [gamma33P]ATP
Mitogen-activated protein kinase 3 (Homo sapiens), sequence (P27361 whole entry): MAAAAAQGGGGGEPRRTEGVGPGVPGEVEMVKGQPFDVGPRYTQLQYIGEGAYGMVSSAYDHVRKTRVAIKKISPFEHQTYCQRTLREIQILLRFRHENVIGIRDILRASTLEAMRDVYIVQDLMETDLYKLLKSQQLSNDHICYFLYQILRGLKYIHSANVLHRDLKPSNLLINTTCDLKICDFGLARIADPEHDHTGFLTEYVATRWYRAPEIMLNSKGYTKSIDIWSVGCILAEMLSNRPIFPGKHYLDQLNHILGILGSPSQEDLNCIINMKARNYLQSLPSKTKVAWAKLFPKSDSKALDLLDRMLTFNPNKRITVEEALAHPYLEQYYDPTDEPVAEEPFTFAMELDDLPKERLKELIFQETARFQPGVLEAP

[15] = molecular target: T1, Son of sevenless homolog 1 (Homo sapiens); experiment: Biphasic activity at SOS1 in human HeLa cells assessed as reduction in ERK1/2 T202/Y204 phosphorylation at 100 uM measured after 30 mins by Western blot analysis; type: cell-based; summary of the method: as §1

| SMILES | fold change (FC) [1] | fold change (FC) [2] | fold change (FC) [3] | fold change (FC) [4] | fold change (FC) [5] | fold change (FC) [6] | fold change (FC) [7] | fold change (FC) [8] | fold change (FC) [9] | fold change (FC) [10] | fold change (FC) [11] | fold change (FC) [12] | inhibition [13] | inhibition [14] | Activity [15] |
| --- | --- | --- | --- | --- | --- | --- | --- | --- | --- | --- | --- | --- | --- | --- | --- |
| C[C@@H](Nc1nc(Nc2ccc(F)c(Cl)c2)nc2c(CN)cccc12)C1CC1 | 1.18 | 0.98 | 2.43 | 0.59 | 1.54 | 1.05 | 1.39 | 1.83 | 0.94 | 1.14 | 2.52 | 1.15 | – | – | – |
| C[C@@H](Nc1nc(Nc2ccc(F)c(Cl)c2)nc2ccccc12)C1CCC1 | – | – | – | – | – | – | – | – | – | – | – | – | – | – | inactive |
| C[C@@H](Nc1nc(Nc2ccc(F)c(Cl)c2)nc2c(C3=CCNCC3)cccc12)C1CC1 | 1.6 | 1.72 | 1.16 | 0.58 | 1.51 | 1.43 | 1.08 | 1.98 | 1.29 | 1.56 | 1.98 | 1.41 | – | – | – |
| Clc1cc(Cl)cc(Nc2nc(NCc3ccco3)c3ccccc3n2)c1 | – | – | – | – | – | – | – | – | – | – | – | – | – | – | inactive |
| C[C@@H](Nc1nc(Nc2ccc(F)c(Cl)c2)nc2c(CCN)cccc12)C1CC1 | 1.58 | 0.97 | 1.18 | 0.44 | 1.66 | 1.11 | 1.64 | 1.59 | 1.82 | 1.61 | 1.87 | 1.22 | – | – | – |

Results, then the compound that gave them:

| fold change (FC) [1] | fold change (FC) [2] | fold change (FC) [3] | fold change (FC) [4] | fold change (FC) [5] | fold change (FC) [6] | fold change (FC) [7] | fold change (FC) [8] | fold change (FC) [9] | fold change (FC) [10] | fold change (FC) [11] | fold change (FC) [12] | inhibition [13] | inhibition [14] | Activity [15] | SMILES |
| --- | --- | --- | --- | --- | --- | --- | --- | --- | --- | --- | --- | --- | --- | --- | --- |
| 0.69 | 0.53 | 3.68 | 4.01 | 1.39 | 1.16 | 0.85 | 1.67 | 1.03 | 1.26 | 1.61 | 0.95 | inactive | inactive | – | C[C@@H](Nc1nc(Nc2ccc(F)c(Cl)c2)nc2ccccc12)C1CC1 |
| – | – | – | – | – | – | – | – | – | – | – | – | – | – | inactive | CC(C)C[C@@H](Nc1nc(Nc2ccc(F)c(Cl)c2)nc2ccccc12)C1CC1 |
| – | – | – | – | – | – | – | – | – | – | – | – | – | – | inactive | CC[C@@H](Nc1nc(Nc2ccc(F)c(Cl)c2)nc2ccccc12)C1CCC1 |
| – | – | – | – | – | – | – | – | – | – | – | – | – | – | inactive | CC[C@H](Nc1nc(Nc2ccc(F)c(Cl)c2)nc2ccccc12)C1CC1 |
